Experimental data collected from several papers.
Compare with care: the assays were run in different laboratories.

`CCN1CCN(Cc2ccc(NC(=O)c3ccc(C)c(NC(=O)c4cncc(-c5cccs5)c4)c3)cc2C(F)(F)F)CC1` gave a Cmax of 488 ng/mL (mouse; plasma; intraperitoneal; 10 mg/kg; single dose).
The Cmax of `C=CS(=O)(=O)c1ccc(Nc2nc(OCC3CCCCC3)c3nc[nH]c3n2)cc1` is reported as 190 ng/mL (male BALB/c mouse; plasma; intraperitoneal; 20 mg/kg; single dose).
`O=C(ONc1nc2nonc2nc1Nc1ccccc1F)c1ccc(OC(F)(F)F)cc1` has a Cmax of 1.9 nM (male C57BL/6 mouse; plasma; oral; 10 mg/kg).
`O=C(COc1ccc(N2C(=O)[C@@H]3[C@@H]4C=C[C@@H]([C@H]5C[C@@H]45)[C@@H]3C2=O)cc1)c1cc(Cl)cc(Cl)c1` has a Cmax of 5000 nM (mouse; brain; oral; 20 mg/kg).
`O=C1CCN2C(=O)c3ccccc3C2C(=O)Nc2ccccc21` (centres unmarked) has a Cmax of 617 nM (male Swiss mouse; plasma; oral; 100 mg/kg).
`Cc1c(C(=O)O)ccc2c3n(nc12)[C@@H]1[C@H](C3)N(CC2CC2)[C@@]2(C(=O)Nc3cc(Cl)ccc32)[C@H]1c1cccc(Cl)c1F` gave a Cmax of 7400 nM (female mouse; plasma; oral; 5 mg/kg).
`Nc1ncn([C@H]2C[C@H](O)[C@@H](CO)O2)c(=O)n1` has a Cmax of 118 ng/mL (female C57BL/6 mouse; plasma; oral; 0.4 mg/kg).
`CC(=O)O[C@@]12CO[C@@H]1C[C@H](O)[C@@]1(C)C(=O)[C@H](O)C3=C(C)[C@@H](OC(=O)[C@H](O)[C@@H](NC(=O)OC(C)(C)C)c4ccccc4)C[C@@](O)([C@@H](OC(=O)c4ccccc4)[C@H]21)C3(C)C` gave a Cmax of 4.1 ng/mL (male Kunming mouse; plasma; oral; 20 mg/kg).
